According to ChEMBL document CHEMBL3244092, “Synthesis of episilon-rhodomycinone glycosides” (1977):
The source made the active and inactive calls. The rule behind the calls is not given here.

Each molecule was assayed on P388 (assay: Antitumor activity against mouse P388 cells allografted in CDF mouse assessed as tumor growth inhibition at 18 mg/kg/day relative to control).
Assay type: functional
Method in brief: (§1)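 P388 lymphatic leukemia carried in CDF mice, with compound given as a daily dose in mg/kg/day. Activity was read out as T/C, treated versus control. Route, vehicle and schedule length are not given.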

SMILES | T/C [%]
CC[C@@]1(O)C[C@H](O[C@H]2C[C@H](O)[C@H](O)[C@H](C)O2)c2c(O)c3c(c(O)c2[C@H]1C(=O)OC)C(=O)c1cccc(O)c1C3=O | 109

What follows are molecules tested on P388 (assay: Antitumor activity against mouse P388 cells allografted in CDF mouse assessed as tumor growth inhibition at 13 mg/kg/day relative to control).
Assay type: functional
Method in brief: as §1

SMILES | T/C [%]
CC[C@@]1(O)C[C@H](O[C@H]2C[C@H](O)[C@H](O)CO2)c2c(O)c3c(c(O)c2[C@H]1C(=O)OC)C(=O)c1cccc(O)c1C3=O | 115

What follows are molecules tested on P388 (assay: Antitumor activity against mouse P388 cells allografted in CDF mouse assessed as tumor growth inhibition at 64 mg/kg/day relative to control).
Assay type: functional
Method in brief: as §1

SMILES | T/C [%]
CC[C@@]1(O)C[C@H](O[C@H]2C[C@H](OC(C)=O)[C@H](OC(C)=O)CO2)c2c(O)c3c(c(O)c2[C@H]1C(=O)OC)C(=O)c1cccc(O)c1C3=O | 125

Each molecule was assayed on Enterobacteria phage lambda (assay: Induction of lambda phage production in streptomycin-dependent lysogenic Escherichia coli W1709(lambda) assessed as ratio of plaques in treated culture to control).
Assay type: functional

SMILES | Activity
CC[C@@]1(O)C[C@H](O[C@@H]2O[C@H](COC(C)=O)[C@@H](OC(C)=O)[C@H](OC(C)=O)[C@H]2OC(C)=O)c2c(O)c3c(c(O)c2[C@H]1C(=O)OC)C(=O)c1cccc(O)c1C3=O | inactive
CC[C@@]1(O)C[C@H](O[C@@H]2O[C@@H](C)[C@@H](O)[C@@H](O)[C@@H]2O)c2c(O)c3c(c(O)c2[C@H]1C(=O)OC)C(=O)c1cccc(O)c1C3=O | inactive
CC[C@@]1(O)C[C@H](O[C@H]2C[C@H](OC(=O)c3ccc([N+](=O)[O-])cc3)[C@@H](COC(=O)c3ccc([N+](=O)[O-])cc3)O2)c2c(O)c3c(c(O)c2[C@H]1C(=O)OC)C(=O)c1cccc(O)c1C3=O | inactive
CC[C@@]1(O)C[C@H](O[C@@H]2OC[C@H](O)[C@H](O)[C@H]2O)c2c(O)c3c(c(O)c2[C@H]1C(=O)OC)C(=O)c1cccc(O)c1C3=O | inactive
CC[C@@]1(O)C[C@H](O[C@@H]2O[C@H](COCc3ccccc3)[C@@H](OCc3ccccc3)[C@@H]2OCc2ccccc2)c2c(O)c3c(c(O)c2[C@H]1C(=O)OC)C(=O)c1cccc(O)c1C3=O | inactive
CC[C@@]1(O)C[C@H](O[C@@H]2OC[C@H](OC(C)=O)[C@@H](OC(C)=O)[C@H]2OC(C)=O)c2c(O)c3c(c(O)c2[C@H]1C(=O)OC)C(=O)c1cccc(O)c1C3=O | inactive
CC[C@@]1(O)C[C@H](O[C@@H]2OC[C@@H](OC(C)=O)[C@@H](OC(C)=O)[C@@H]2OC(C)=O)c2c(O)c3c(c(O)c2[C@H]1C(=O)OC)C(=O)c1cccc(O)c1C3=O | inactive
CC[C@@]1(O)C[C@H](O[C@@H]2O[C@H](CO)[C@@H](O)[C@H](O)[C@H]2O)c2c(O)c3c(c(O)c2[C@H]1C(=O)OC)C(=O)c1cccc(O)c1C3=O | inactive
CC[C@@]1(O)C[C@H](O[C@@H]2O[C@H](CO)[C@@H](O)[C@H]2O)c2c(O)c3c(c(O)c2[C@H]1C(=O)OC)C(=O)c1cccc(O)c1C3=O | inactive
CC[C@@]1(O)C[C@H](O[C@@H]2OC[C@@H](OC(C)=O)[C@@H](OC(C)=O)[C@H]2OC(C)=O)c2c(O)c3c(c(O)c2[C@H]1C(=O)OC)C(=O)c1cccc(O)c1C3=O | inactive
CC[C@@]1(O)C[C@H](O[C@@H]2O[C@H](CO)[C@H](O)[C@H]2O)c2c(O)c3c(c(O)c2[C@H]1C(=O)OC)C(=O)c1cccc(O)c1C3=O | inactive
CC[C@@]1(O)C[C@H](O[C@H]2C[C@H](OC(C)=O)[C@H](OC(C)=O)CO2)c2c(O)c3c(c(O)c2[C@H]1C(=O)OC)C(=O)c1cccc(O)c1C3=O | inactive
CC[C@@]1(O)C[C@H](O[C@@H]2O[C@@H](C)[C@@H](OC(C)=O)[C@@H](OC(C)=O)[C@@H]2OC(C)=O)c2c(O)c3c(c(O)c2[C@H]1C(=O)OC)C(=O)c1cccc(O)c1C3=O | inactive
CC[C@@]1(O)C[C@H](O[C@H]2C[C@H](OC(C)=O)[C@H](OC(C)=O)[C@H](C)O2)c2c(O)c3c(c(O)c2[C@H]1C(=O)OC)C(=O)c1cccc(O)c1C3=O | inactive
CC[C@@]1(O)C[C@H](O[C@H]2C[C@H](OC(C)=O)[C@@H](OC(C)=O)[C@H](C)O2)c2c(O)c3c(c(O)c2[C@H]1C(=O)OC)C(=O)c1cccc(O)c1C3=O | inactive
CC[C@@]1(O)C[C@H](O[C@@H]2O[C@@H](COC(=O)c3ccccc3)[C@@H](OC(=O)c3ccccc3)[C@H]2OC(=O)c2ccccc2)c2c(O)c3c(c(O)c2[C@H]1C(=O)OC)C(=O)c1cccc(O)c1C3=O | inactive
CC[C@@]1(O)C[C@H](O[C@H]2C[C@H](O)[C@@H](O)[C@H](C)O2)c2c(O)c3c(c(O)c2[C@H]1C(=O)OC)C(=O)c1cccc(O)c1C3=O | inactive
CC[C@@]1(O)C[C@H](O[C@@H]2OC[C@H](OC(C)=O)[C@H](OC(C)=O)[C@H]2OC(C)=O)c2c(O)c3c(c(O)c2[C@H]1C(=O)OC)C(=O)c1cccc(O)c1C3=O | inactive
CC[C@@]1(O)C[C@H](O[C@H]2C[C@H](O)[C@H](O)CO2)c2c(O)c3c(c(O)c2[C@H]1C(=O)OC)C(=O)c1cccc(O)c1C3=O | inactive
CC[C@@]1(O)C[C@H](O[C@@H]2O[C@H](COC(=O)c3ccccc3)[C@@H](OC(=O)c3ccccc3)[C@H]2OC(=O)c2ccccc2)c2c(O)c3c(c(O)c2[C@H]1C(=O)OC)C(=O)c1cccc(O)c1C3=O | inactive
CC[C@@]1(O)C[C@H](O[C@@H]2O[C@@H](C)[C@H](OC(C)=O)[C@@H](OC(C)=O)[C@H]2OC(C)=O)c2c(O)c3c(c(O)c2[C@H]1C(=O)OC)C(=O)c1cccc(O)c1C3=O | inactive
CC[C@@]1(O)C[C@H](O[C@H]2C[C@H](O)[C@@H](CO)O2)c2c(O)c3c(c(O)c2[C@H]1C(=O)OC)C(=O)c1cccc(O)c1C3=O | inactive
CC[C@@]1(O)C[C@H](O[C@@H]2OC[C@@H](OC(C)=O)[C@H](OC(C)=O)[C@H]2OC(C)=O)c2c(O)c3c(c(O)c2[C@H]1C(=O)OC)C(=O)c1cccc(O)c1C3=O | inactive
CC[C@@]1(O)C[C@H](O[C@@H]2O[C@@H](CO)[C@@H](O)[C@H]2O)c2c(O)c3c(c(O)c2[C@H]1C(=O)OC)C(=O)c1cccc(O)c1C3=O | inactive
CC[C@@]1(O)C[C@H](O[C@@H]2O[C@H](COC(=O)c3ccc([N+](=O)[O-])cc3)[C@H](OC(=O)c3ccc([N+](=O)[O-])cc3)[C@H]2OC(=O)c2ccc([N+](=O)[O-])cc2)c2c(O)c3c(c(O)c2[C@H]1C(=O)OC)C(=O)c1cccc(O)c1C3=O | inactive
CC[C@@]1(O)C[C@H](O[C@H]2C[C@H](O)[C@H](O)[C@H](C)O2)c2c(O)c3c(c(O)c2[C@H]1C(=O)OC)C(=O)c1cccc(O)c1C3=O | inactive

What follows are molecules tested on P388 (assay: Antitumor activity against mouse P388 cells allografted in CDF mouse assessed as tumor growth inhibition at 32 to 128 mg/kg/day relative to control).
Assay type: functional
Method in brief: as §1

SMILES | T/C [%]
CC[C@@]1(O)C[C@H](O[C@H]2C[C@H](OC(C)=O)[C@H](OC(C)=O)CO2)c2c(O)c3c(c(O)c2[C@H]1C(=O)OC)C(=O)c1cccc(O)c1C3=O | 110

The molecules below were run on Bacillus subtilis (assay: Antibacterial activity against Bacillus subtilis).
Assay type: functional, organism-based

SMILES | Activity
CC[C@@]1(O)C[C@H](O[C@H]2C[C@H](OC(C)=O)[C@H](OC(C)=O)CO2)c2c(O)c3c(c(O)c2[C@H]1C(=O)OC)C(=O)c1cccc(O)c1C3=O | Active
